{
  "source": "ChEMBL document CHEMBL1142174",
  "about": "“Pyrazinoic acid and its n-propyl ester inhibit fatty acid synthase type I in replicating tubercle bacilli” (2007)",
  "key": {"[1]": {"system": "Mycobacterium tuberculosis variant bovis BCG", "assay": "Inhibition of fatty acid synthase 1 in Mycobacterium bovis BCG assessed as incorporation of [1-14C]acetate in C16 biosynthesis at 1500 ug/ml at pH 6.0", "method_in_brief": "(§1)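 M. bovis BCG was exposed to drug in medium at pH 6 or 6.8, then labelled with [1-14C]acetate. Extracted fatty acids were analysed by HPLC for 14C-labelled C16.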"}, "[2]": {"system": "Mycobacterium tuberculosis variant bovis BCG", "assay": "Inhibition of fatty acid synthase 1 in Mycobacterium bovis BCG assessed as incorporation of [1-14C]acetate in C16 biosynthesis at 1500 ug/ml at pH 6.8", "method_in_brief": "as §1"}},
  "data": [
    {"smiles": "O=C(O)c1cnccn1", "note": "[PYRAZINOIC ACID]", "values": [
      {"measurement": "inhibition", "setting": "[1]", "result": 97, "unit": "%"},
      {"measurement": "inhibition", "setting": "[2]", "result": 30, "unit": "%"}
    ]}
  ]
}
